Test results reported in ChEMBL document CHEMBL1139875, “Discovery of 4-aminobutyric acid derivatives possessing anticonvulsant and antinociceptive activities: a hybrid pharmacophore approach” (2007).
Calls of active or inactive are those of the source. No cut-off for these calls is given here.

Tests used:
[1] = tested on: Rattus norvegicus; assay: Anti-cold allodynia effect in Sprague-Dawley rat SNL model assessed as duration of paw withdrawal 100 mg/kg, ip after 2 hrs; format: functional; details: route intraperitoneal
Procedure, shortened: (§1)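 Left L5 spinal nerve ligation under pentobarbital (65 mg/kg i.p.). Allodynic rats dosed i.p. 100 mg/kg, vehicle 30% v/v PEG 400 in water. Acetone (100-200 µL) misted onto midplantar affected paw after 10 min acclimatization; paw withdrawal duration, mean of three samples at least 3 min apart; n = 4 rats.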

[2] = species on record: Rattus norvegicus; assay: Anti-dynamic allodynic effect in Sprague-Dawley rat CCI model assessed as latency to paw withdrawal after 2 hr; format: functional
Procedure, shortened: (§2)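 Rats with sciatic nerve chronic constriction injury (pentobarbital 65 mg/kg i.p. anaesthesia), baseline and day 9 testing, then drug per randomization table. After 10 min acclimatization, affected plantar surface stroked mildly with a cotton-bud; paw lift recorded. n = 4; retested 0.5-2.5 h post-dose.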

[3] = tested on: Mus musculus; assay: Anticonvulsant activity in Swiss Albino mouse at 300 mg/kg, ip after 0.5 hr by scPIC test; format: functional, organism-based; parameters: dose 300 mg/kg
Procedure, shortened: (§3)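 Mice (Swiss, 20-25 g) given i.p. doses of 30, 100 and 300 mg/kg under ADD program protocols, three per group, examined at 0.5 and 4 h in MES, scPTZ, scSTY or scPIC seizure tests. Value is the minimum dose protecting half or more of the mice.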

[4] = tested on: Rattus norvegicus; assay: Effect on spontaneous pain in Sprague-Dawley rat SNL model assessed as duration of paw withdrawal at 100 mg/kg, ip after 0.5 hr; format: functional; details: route intraperitoneal
Procedure, shortened: (§4)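 Rats underwent left L5 spinal nerve ligation (Kim and Chung) under i.p. pentobarbital (65 mg/kg). Spontaneous pain is recorded for 5 min after 10 min acclimatization, as cumulative duration the ipsilateral paw is lifted, excluding locomotor lifts. Dosing is 100 mg/kg i.p. in 30% v/v PEG 400/water, with testing at 0.5–2.5 h. Four rats, mean ± SEM versus predrug, one-way ANOVA with Bonferroni.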

[5] = tested on: Rattus norvegicus; assay: Anti-dynamic allodynia effect in Sprague-Dawley rat SNL model assessed as latency to paw withdrawal 100 mg/kg, ip after 0.5 hr; format: functional; details: route intraperitoneal
Procedure, shortened: (§5)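 Left L5 spinal nerve ligation rats, tested preoperatively and 9 days postoperatively, then given 100 mg/kg i.p. (vehicle 30% v/v PEG 400 in water). After 10 min acclimatization, plantar surface of affected paw stroked mildly with a cotton-bud; paw lift response recorded. n = 4; retested 0.5-2.5 h post-dose.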

[6] = tested on: Rattus norvegicus; assay: Effect on spontaneous pain in Sprague-Dawley rat SNL model assessed as duration of paw withdrawal at 100 mg/kg, ip after 1 hr; format: functional; details: route intraperitoneal; procedure, shortened: as §4
[7] = tested on: Rattus norvegicus; assay: Effect on spontaneous pain in Sprague-Dawley rat SNL model assessed as duration of paw withdrawal at 100 mg/kg, ip after 1.5 hrs; format: functional; details: route intraperitoneal; procedure, shortened: as §4
[8] = tested on: Rattus norvegicus; assay: Effect on spontaneous pain in Sprague-Dawley rat SNL model assessed as duration of paw withdrawal at 100 mg/kg, ip after 2.5 hrs; format: functional; details: route intraperitoneal; procedure, shortened: as §4
[9] = tested on: Rattus norvegicus; assay: Antihyperalgesic effects in Sprague-Dawley rat CCI model assessed as duration of paw withdrawal at 100 mg/kg, ip after 1 hr; format: functional; details: route intraperitoneal
[10] = species on record: Rattus norvegicus; assay: Anti-dynamic allodynic effect in Sprague-Dawley rat CCI model assessed as latency to paw withdrawal after 1 hr; format: functional; procedure, shortened: as §2
[11] = tested on: Rattus norvegicus; assay: Anti-cold allodynia effect in Sprague-Dawley rat SNL model assessed as duration of paw withdrawal 100 mg/kg, ip after 1.5 hrs; format: functional; details: route intraperitoneal; procedure, shortened: as §1
[12] = tested on: Mus musculus; assay: Anticonvulsant activity in Swiss Albino mouse at 300 mg/kg, ip after 4 hrs by MES test; format: functional, organism-based; parameters: dose 300 mg/kg; procedure, shortened: as §3
[13] = tested on: Rattus norvegicus; assay: Anti-cold allodynia effect in Sprague-Dawley rat SNL model assessed as duration of paw withdrawal 100 mg/kg, ip after 0.5 hr; format: functional; details: route intraperitoneal; procedure, shortened: as §1
[14] = tested on: Rattus norvegicus; assay: Antihyperalgesic effects in Sprague-Dawley rat CCI model assessed as duration of paw withdrawal at 100 mg/kg, ip after 0.5 hr; format: functional; details: route intraperitoneal
[15] = tested on: Rattus norvegicus; assay: Anti-dynamic allodynia effect in Sprague-Dawley rat SNL model assessed as latency to paw withdrawal 100 mg/kg, ip after 1.5 hrs; format: functional; details: route intraperitoneal; procedure, shortened: as §5
[16] = tested on: Mus musculus; assay: Analgesic activity in Swiss Albino mouse assessed as inhibition of acetic acid-induced writhing responses at 100 mg/kg, ip; format: functional; details: route intraperitoneal
Procedure, shortened: (§6)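 Mice in groups of six dosed i.p. at 100 mg/kg, controls receiving 30% v/v PEG 400 in water. Writhing induced by i.p. 0.1 mL of 3% v/v acetic acid 1 h after drug. Writhes (abdominal stretch with at least one hind limb extended) counted over 30 min; % inhibition calculated. Mean ± SEM, Student's t test.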

[17] = tested on: Rattus norvegicus; assay: Antihyperalgesic effects in Sprague-Dawley rat CCI model assessed as duration of paw withdrawal at 100 mg/kg, ip after 1.5 hrs; format: functional; details: route intraperitoneal
[18] = tested on: Rattus norvegicus; assay: Anti-dynamic allodynia effect in Sprague-Dawley rat SNL model assessed as latency to paw withdrawal 100 mg/kg, ip after 2 hrs; format: functional; details: route intraperitoneal; procedure, shortened: as §5
[19] = tested on: Mus musculus; assay: Analgesic activity in Swiss Albino mouse assessed as number of acetic acid-induced writhing per 30 min after 100 mg/kg, ip; format: functional; details: route intraperitoneal; procedure, shortened: as §6
[20] = tested on: Rattus norvegicus; assay: Antihyperalgesic effects in Sprague-Dawley rat CCI model assessed as duration of paw withdrawal at 100 mg/kg, ip after 2.5 hrs; format: functional; details: route intraperitoneal
[21] = tested on: Mus musculus; assay: Anticonvulsant activity in Swiss Albino mouse at 300 mg/kg, ip after 4 hrs by scSTY test; format: functional, organism-based; parameters: dose 300 mg/kg; procedure, shortened: as §3
[22] = tested on: Rattus norvegicus; assay: Anti-cold allodynia effect in Sprague-Dawley rat SNL model assessed as duration of paw withdrawal 100 mg/kg, ip after 2.5 hrs; format: functional; details: route intraperitoneal; procedure, shortened: as §1
[23] = species on record: Rattus norvegicus; assay: Anti-dynamic allodynic effect in Sprague-Dawley rat CCI model assessed as latency to paw withdrawal after 0.5 hr; format: functional; procedure, shortened: as §2
[24] = tested on: Mus musculus; assay: Anticonvulsant activity in Swiss Albino mouse at 300 mg/kg, ip after 0.5 hr by scSTY test; format: functional, organism-based; parameters: dose 300 mg/kg; procedure, shortened: as §3
[25] = tested on: Mus musculus; assay: Anticonvulsant activity in Swiss Albino mouse at 300 mg/kg, ip after 4 hrs by scPIC test; format: functional, organism-based; parameters: dose 300 mg/kg; procedure, shortened: as §3
[26] = tested on: Rattus norvegicus; assay: Anti-cold allodynia effect in Sprague-Dawley rat SNL model assessed as duration of paw withdrawal 100 mg/kg, ip after 1 hrs; format: functional; details: route intraperitoneal; procedure, shortened: as §1
[27] = tested on: Rattus norvegicus; assay: Antihyperalgesic effects in Sprague-Dawley rat CCI model assessed as duration of paw withdrawal at 100 mg/kg, ip after 2 hrs; format: functional; details: route intraperitoneal
[28] = tested on: Rattus norvegicus; assay: Anti-dynamic allodynia effect in Sprague-Dawley rat SNL model assessed as latency to paw withdrawal 100 mg/kg, ip after 1 hr; format: functional; details: route intraperitoneal; procedure, shortened: as §5
[29] = tested on: Rattus norvegicus; assay: Anti-dynamic allodynia effect in Sprague-Dawley rat SNL model assessed as latency to paw withdrawal 100 mg/kg, ip after 2.5 hrs; format: functional; details: route intraperitoneal; procedure, shortened: as §5
[30] = species on record: Rattus norvegicus; assay: Anti-dynamic allodynic effect in Sprague-Dawley rat CCI model assessed as latency to paw withdrawal after 1.5 hr; format: functional; procedure, shortened: as §2
[31] = tested on: Mus musculus; assay: Neurotoxicity in Swiss Albino mouse at 300 mg/kg, ip after 4 hrs by rotarod test; format: functional, organism-based; parameters: dose 300 mg/kg
Procedure, shortened: (§7)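 Swiss mice (20-25 g) are trained on an accelerating rotorod (10 rpm, 3.2 cm rod), then injected i.p. at 30, 100 or 300 mg/kg, with three per group. Neurotoxicity means failure to keep equilibrium for at least 1 min in each of three trials, checked at 0.5 and 4 h. The value reported is the minimum dose affecting half or more of the mice.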

[32] = tested on: Rattus norvegicus; assay: Effect on spontaneous pain in Sprague-Dawley rat SNL model assessed as duration of paw withdrawal at 100 mg/kg, ip after 2 hrs; format: functional; details: route intraperitoneal; procedure, shortened: as §4
[33] = tested on: Mus musculus; assay: Neurotoxicity in Swiss Albino mouse at 300 mg/kg, ip after 0.5 hr by rotarod test; format: functional, organism-based; parameters: dose 300 mg/kg; procedure, shortened: as §7
[34] = tested on: Mus musculus; assay: Anticonvulsant activity in Swiss Albino mouse at 300 mg/kg, ip after 0.5 hr by scPTZ test; format: functional, organism-based; parameters: dose 300 mg/kg; procedure, shortened: as §3
[35] = species on record: Rattus norvegicus; assay: Anti-dynamic allodynic effect in Sprague-Dawley rat CCI model assessed as latency to paw withdrawal after 2.5 hr; format: functional; procedure, shortened: as §2
[36] = tested on: Mus musculus; assay: Anticonvulsant activity in Swiss Albino mouse at 300 mg/kg, ip after 0.5 hr by MES test; format: functional, organism-based; parameters: dose 300 mg/kg; procedure, shortened: as §3

## O=C(O)CCCNC(=O)N/N=C(\c1ccccc1)c1ccc(Br)cc1
[1]
  Activity: 10.8 s
[2]
  Activity: 10.9 s
[3]
  Activity: inactive
[4]
  Activity: 25.1 s
[5]
  Activity: 9.8 s
[6]
  Activity: 28.5 s
[7]
  Activity: 23.1 s
[8]
  Activity: 8.7 s
[9]
  Activity: 8.5 s
[10]
  Activity: 10.3 s
[11]
  Activity: 11.8 s
[12]
  Activity: inactive
[13]
  Activity: 19.1 s
[14]
  Activity: 20.5 s
[15]
  Activity: 10.8 s
[16]
  inhibition in vivo at 100 mg/kg: 89%
[17]
  Activity: 5.1 s
[18]
  Activity: 10.3 s
[19]
  Activity: 21
[20]
  Activity: 5.6 s
[21]
  Activity: Active
[22]
  Activity: 10.2 s
[23]
  Activity: 11.4 s
[24]
  Activity: Active
[25]
  Activity: inactive
[26]
  Activity: 23.8 s
[27]
  Activity: 7.3 s
[28]
  Activity: 10.6 s
[29]
  Activity: 10.23 s
[30]
  Activity: 10.6 s
[31]
  Activity: inactive
[32]
  Activity: 10.1 s
[33]
  Activity: inactive
[34]
  Activity: inactive
[35]
  Activity: 11.3 s
[36]
  Activity: Active
